Assay results taken from ChEMBL document CHEMBL3779858, “Design, synthesis and Structure-activity relationship studies of new thiazole-based free fatty acid receptor 1 agonists for the treatment of type 2 diabetes” (Eur J Med Chem, 2016).
Calls of active or inactive are those of the source. The calls are words filed in the database; no cut-off is given here.

Assays:
[1] = target: T1, Free fatty acid receptor 1 (Homo sapiens, UniProt O14842); experiment: Agonist activity at human FFA1 receptor expressed in CHO cells assessed as Ca2+ influx at 100 nM by FLIPR assay; assay type: functional, cell-based
T1 sequence (O14842 whole entry): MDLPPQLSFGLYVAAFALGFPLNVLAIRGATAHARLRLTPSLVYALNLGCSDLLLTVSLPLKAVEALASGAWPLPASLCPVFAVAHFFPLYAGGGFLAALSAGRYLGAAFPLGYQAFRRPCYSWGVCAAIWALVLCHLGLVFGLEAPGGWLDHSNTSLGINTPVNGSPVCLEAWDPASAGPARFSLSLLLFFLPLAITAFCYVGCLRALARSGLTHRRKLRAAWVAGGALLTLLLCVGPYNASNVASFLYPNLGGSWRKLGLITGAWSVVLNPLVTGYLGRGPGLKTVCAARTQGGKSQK
Method in brief: (§1)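 Human FFA1 stably expressed in CHO cells, seeded at 15K/well and grown 16 h at 37 °C, 5% CO2. Cells loaded 1 h at 37 °C with Fluo 4-AM (2.5 µg/mL), 2.5 mmol/L probenecid and 0.1% fatty acid-free BSA. Single screening concentration as listed. Ca2+ flux read on FLIPR Tetra and expressed as % of the 10 µM γ-linolenic acid response after vehicle subtraction. Mean of three independent experiments.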

[2] = test system: Mus musculus; experiment: Antidiabetic activity in overnight fasted ICR mouse assessed as decrease in blood glucose level at […], po administered 30 mins prior to glucose challenge measured after 15 to 120 mins by OGTT method; assay type: functional, organism-based; conditions: 38 umol/kg
Method in brief: (§2)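 Male ICR mice, 10 weeks old, 18-22 g, fasted overnight (12 h), n = 6 per group. Single oral dose in 0.5% CMC-Na vehicle (10 mL/kg), […] for the reference compound (20 mg/kg) and for the test compounds. Oral glucose load (30%, 3 g/kg) given 30 min later. Tail blood glucose measured by test strip at -30, 0, 15, 30, 45, 60 and 120 min. AUC0-2h also derived. Mean ± SEM.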

[3] = target: T1, Free fatty acid receptor 1; experiment: Agonist activity at human FFA1 receptor expressed in CHO cells assessed as Ca2+ influx by FLIPR assay; assay type: functional, cell-based
Method in brief: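 Ca2+ flux assay in CHO cells stably expressing human FFA1: seeded at 15K/well and grown 16 h, then Fluo 4-AM loaded 1 h at 37 °C with probenecid and fatty acid-free BSA. Compounds tested at various concentrations. Response normalized to vehicle (0%) and 10 µM γ-linolenic acid (100%). EC50 from concentration–response fitting, mean of three determinations.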

[4] = test system: Mus musculus; experiment: Antidiabetic activity in overnight fasted ICR mouse assessed as decrease in plasma glucose AUC at […], po administered 30 mins prior to glucose challenge measured after 15 to 120 mins by OGTT method; assay type: functional, organism-based; method in brief: as §2
[5] = target: T1, Free fatty acid receptor 1; experiment: Agonist activity at human FFA1 receptor expressed in CHO cells assessed as Ca2+ influx at 300 nM by FLIPR assay; assay type: functional, cell-based; method in brief: as §1
[6] = test system: Mus musculus; experiment: Toxicity in overnight fasted ICR mouse assessed as hypoglycemic effect at 60 mg/kg, po after 30 to 120 mins […]; assay type: organism-based; conditions: in vivo
Method in brief: (§3)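 Fasting hypoglycemia test without a glucose load: male ICR mice, 10 weeks old, fasted overnight, 3 groups of n = 6. Single oral dose of 60 mg/kg test compound, 15 mg/kg glibenclamide or 0.5% CMC-Na vehicle. Tail-vein blood glucose measured by test strip at 0, 30, 60, 90, 120 and 180 min. Mean ± SEM.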

[7] = test system: Mus musculus; experiment: Hepatotoxicity in ICR mouse assessed as aspartate aminotransferase levels in serum at 30 mg/kg qd administered through oral gavage for 30 days (reference value: 133.1 +/- 13.1 IU/L); assay type: toxicity, organism-based; conditions: in vivo, 720 h
[8] = test system: Mus musculus; experiment: Antihyperglycemic activity in overnight fasted STZ-induced type 2 dibetic C57BL/6 mouse assessed as decrease in blood glucose level at 30 mg/kg, po administered 30 mins prior to glucose challenge measured after 15 to 120 mins by OGTT method; assay type: functional, organism-based
Method in brief: (§4)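 Male C57BL/6 mice fed a 45%-fat diet for 4 weeks, given STZ i.p. (80 mg/kg), then high-fat diet for 4 more weeks. Fasting glucose of 11.1 mmol/L or higher taken as diabetic. After a 12 h fast, n = 6 per group, with a normal-mouse control group. Oral dose in 0.5% CMC-Na, then oral glucose (20%, 2 g/kg) 30 min later. Strip glucose at -30 to 120 min.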

[9] = test system: Mus musculus; experiment: Antidiabetic activity in overnight fasted po dosed ICR mouse assessed as decrease in blood glucose level administered 30 mins prior to glucose challenge measured after 15 to 120 mins by OGTT method; assay type: functional, organism-based; method in brief: as §2
[10] = test system: Mus musculus; experiment: Antidiabetic activity in overnight fasted ICR mouse assessed as decrease in blood glucose level at 60 mg/kg, po administered 30 mins prior to glucose challenge measured after 60 mins by OGTT method; assay type: functional, organism-based
Method in brief: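 Dose–response OGTT in male ICR mice, 10 weeks old, fasted 12 h, 5 groups of n = 6. Oral doses of 10, 30 or 60 mg/kg, or reference at 20 mg/kg, in 0.5% CMC-Na. Glucose (30%, 3 g/kg) given orally 30 min after dosing. Tail-blood glucose read by test strip at -30, 0, 15, 30, 45, 60 and 120 min. Mean ± SEM.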

[11] = test system: Mus musculus; experiment: Hepatotoxicity in ICR mouse assessed as alanine aminotransferase levels in serum at 30 mg/kg qd administered through oral gavage for 30 days (reference value: 35 +/- 4.3 IU/L); assay type: toxicity, organism-based; conditions: in vivo, 720 h
[12] = test system: Mus musculus; experiment: Hepatotoxicity in ICR mouse assessed as total bilirubin levels in serum at 30 mg/kg qd administered through oral gavage for 30 days (reference value: 4.1 +/- 0.4 IU/L); assay type: toxicity, organism-based; conditions: in vivo, 720 h
[13] = test system: Mus musculus; experiment: Antidiabetic activity in overnight fasted ICR mouse assessed as decrease in blood glucose level at 20 mg/kg, po administered 30 mins prior to glucose challenge measured after 15 to 120 mins by OGTT method; assay type: functional, organism-based; method in brief: as §2
[14] = test system: Mus musculus; experiment: Hepatotoxicity in ICR mouse assessed as alanine aminotransferase levels in serum at 20 mg/kg qd administered through oral gavage for 30 days (reference value: 35 +/- 4.3 IU/L); assay type: toxicity, organism-based; conditions: in vivo, 720 h
[15] = test system: Mus musculus; experiment: Hepatotoxicity in ICR mouse assessed as aspartate aminotransferase levels in serum at 20 mg/kg qd administered through oral gavage for 30 days (reference value: 133.1 +/- 13.1 IU/L); assay type: toxicity, organism-based; conditions: in vivo, 720 h
[16] = test system: Mus musculus; experiment: Hepatotoxicity in ICR mouse assessed as total bilirubin levels in serum at 20 mg/kg qd administered through oral gavage for 30 days (reference value: 4.1 +/- 0.4 IU/L); assay type: toxicity, organism-based; conditions: in vivo, 720 h
[17] = test system: Mus musculus; experiment: Antihyperglycemic activity in overnight fasted STZ-induced type 2 dibetic C57BL/6 mouse assessed as decrease in blood glucose level at 20 mg/kg, po administered 30 mins prior to glucose challenge measured after 15 to 120 mins by OGTT method; assay type: functional, organism-based; method in brief: as §4
[18] = test system: Mus musculus; experiment: Toxicity in overnight fasted ICR mouse assessed as hypoglycemic effect at 15 mg/kg, po after 30 to 120 mins […]; assay type: organism-based; conditions: in vivo; method in brief: as §3

Row | Compound | Activity [1] [%] | Activity [5] [%] | other results
1 | Cc1nc(-c2cccc(C(F)(F)F)c2)sc1COc1ccc2c(c1)OCC2CC(=O)O (stereo not drawn) | 35.7 | – | –
2 | Cc1nc(-c2cccc(F)c2)sc1COc1ccc2c(c1)OCC2CC(=O)O (stereo not drawn) | 56.9 | – | Activity [2]: Active; EC50 [3]: 64.8 nM; Activity [4]: Active
3 | Cc1nc(-c2ccccc2)oc1COc1ccc2c(c1)OCC2CC(=O)O (stereo not drawn) | 7.15 | 21.2 | –
4 | Cc1nc(-c2ccsc2)sc1COc1ccc2c(c1)OCC2CC(=O)O (stereo not drawn) | 56.5 | – | Activity [2]: Active; EC50 [3]: 68.5 nM
5 | COc1cc(-c2nc(C)c(COc3ccc4c(c3)OCC4CC(=O)O)s2)cc(OC)c1OC (stereo not drawn) | 7.47 | – | –
6 | Cc1nc(-c2ccccc2Cl)sc1COc1ccc2c(c1)OCC2CC(=O)O (stereo not drawn) | 12.4 | – | –
7 | O=C(O)CC1COc2cc(OCc3csc(-c4ccccc4)n3)ccc21 (stereo not drawn) | 0.15 | 5.67 | –
8 | Cc1nc(-c2cccc(Cl)c2)sc1COc1ccc2c(c1)OCC2CC(=O)O (stereo not drawn) | 43 | – | EC50 [3]: 138 nM
9 | O=C(O)CC1COc2cc(OCc3cn(-c4ccccc4)nn3)ccc21 (stereo not drawn) | – | 0.89 | –
10 | Cc1nc(-c2ccc(C(F)(F)F)cc2)sc1COc1ccc2c(c1)OCC2CC(=O)O (stereo not drawn) | 50.4 | – | EC50 [3]: 96.7 nM
11 | Cc1nc(-c2ccccc2)sc1COc1ccc2c(c1)OCC2CC(=O)O (stereo not drawn) | 54.8 | 67.4 | Activity [2]: Active
12 | Cc1nc(-c2ccccc2C(F)(F)F)sc1COc1ccc2c(c1)OCC2CC(=O)O (stereo not drawn) | 7.76 | – | –
13 | O=C(O)CC1COc2cc(OCc3cc(-c4ccccc4)on3)ccc21 (stereo not drawn) | 0.84 | 1.67 | –
14 | Cc1ccccc1-c1nc(C)c(COc2ccc3c(c2)OCC3CC(=O)O)s1 (stereo not drawn) | 10.7 | – | –
15 | Cc1nc(-c2ccc(F)cc2)sc1COc1ccc2c(c1)OCC2CC(=O)O (stereo not drawn) | 61.6 | – | Activity [6]: Non-toxic; Activity [2]: Active; EC50 [3]: 48.7 nM; Activity [7]: 141.8 IU/L; Activity [8]: Active; Activity [4]: Active; Activity [9]: Dose-dependent effect; Activity [10]: Active; Activity [11]: 37.5 IU/L; Activity [12]: 4 IU/L
16 | Cc1nc(-c2ccc(Cl)s2)sc1COc1ccc2c(c1)OCC2CC(=O)O (stereo not drawn) | 8.34 | – | –
17 | O=C(O)CC1COc2cc(OCc3ncc(-c4ccccc4)s3)ccc21 (stereo not drawn) | 5.26 | 19.8 | –

Row | Compound | Activity [1] [%] | Activity [5] [%] | other results
18 | O=C(O)CC1COc2cc(OCc3ncc(-c4ccccc4)o3)ccc21 (stereo not drawn) | 2.34 | 10.2 | –
19 | Cc1cc(OCCCS(C)(=O)=O)cc(C)c1-c1cccc(COc2ccc3c(c2)OC[C@H]3CC(=O)O)c1 [FASIGLIFAM] | – | – | Activity [13]: Active; Activity [14]: 48.3 IU/L; Activity [15]: 181.1 IU/L; Activity [16]: 4 IU/L; Activity [17]: Active
20 | Cc1nc(-c2ccc(Cl)cc2)sc1COc1ccc2c(c1)OCC2CC(=O)O (stereo not drawn) | 53.4 | – | Activity [2]: Active; EC50 [3]: 85.6 nM; Activity [4]: Active
21 | Cc1cc(COc2ccc3c(c2)OCC3CC(=O)O)nn1-c1ccccc1 (stereo not drawn) | 0.98 | 1.23 | –
22 | Cc1nc(-c2cc3ccccc3o2)sc1COc1ccc2c(c1)OCC2CC(=O)O (stereo not drawn) | 14.8 | – | –
23 | O=C(O)CC1COc2cc(OCc3nc(-c4ccccc4)cs3)ccc21 (stereo not drawn) | 0.16 | 0.23 | –
24 | COc1ccc(-c2nc(C)c(COc3ccc4c(c3)OCC4CC(=O)O)s2)cc1 (stereo not drawn) | 46.8 | – | EC50 [3]: 123 nM
25 | Cc1nc(-c2cccs2)sc1COc1ccc2c(c1)OCC2CC(=O)O (stereo not drawn) | 35.1 | – | –
26 | Cc1cccc(-c2nc(C)c(COc3ccc4c(c3)OCC4CC(=O)O)s2)c1 (stereo not drawn) | 47.2 | – | EC50 [3]: 119 nM
27 | COc1ccc(Cl)cc1C(=O)NCCc1ccc(S(=O)(=O)NC(=O)NC2CCCCC2)cc1 [GLYBURIDE] | – | – | Activity [18]: Toxic
28 | Cc1nc(-c2cccc3ccccc23)sc1COc1ccc2c(c1)OCC2CC(=O)O (stereo not drawn) | 8.53 | – | –
29 | O=C(O)CC1COc2cc(OCc3nnc(-c4ccccc4)s3)ccc21 (stereo not drawn) | 3.36 | 13.7 | –
30 | Cc1ccc(-c2nc(C)c(COc3ccc4c(c3)OCC4CC(=O)O)s2)cc1 (stereo not drawn) | 54.9 | – | Activity [2]: Active; EC50 [3]: 73.5 nM; Activity [4]: Active
31 | COc1cc(OC)cc(-c2nc(C)c(COc3ccc4c(c3)OCC4CC(=O)O)s2)c1 (stereo not drawn) | 17.5 | – | –
32 | Cc1nc(-c2ccccc2F)sc1COc1ccc2c(c1)OCC2CC(=O)O (stereo not drawn) | 25.8 | – | –
33 | O=C(O)CC1COc2cc(OCc3nnc(-c4ccccc4)o3)ccc21 (stereo not drawn) | 1.54 | 6.31 | –
